Test results taken from ChEMBL document CHEMBL4251543, “Identification of potent tricyclic prodrug S1P1 receptor modulators” (Medchemcomm, 2017).

Experiments:
[1] = tested on: Rattus norvegicus; test: Immunosuppressive activity in Lewis rat assessed as reduction in blood lymphocytes count at 2 mg/kg, po after 24 hrs relative to control; format: functional; parameters: scale not given: the % may be the effect or the level left
Method in brief: (§1)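 Oral dosing in Lewis rats, with PEG300 as vehicle, given as solution or suspension adjusted for free test article if salt forms are used. Blood sampled at several time points. Lymphocytes counted on a hematology analyzer. Result is the reduction in circulating lymphocyte percentage versus the vehicle group at each time, averaged per group (n = 2).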

[2] = Prodrug conversion in Lewis rat blood assessed as formation phosphate metabolite at 2 mg/kg, po after 24 hrs; format: ADME, organism-based; conditions: in vivo
[3] = Prodrug conversion in Lewis rat blood assessed as parent compound levels at 2 mg/kg, po after 48 hrs; format: ADME, organism-based; conditions: in vivo, read-out: Drug metabolism
[4] = Prodrug conversion in Lewis rat blood assessed as formation phosphate metabolite at 2 mg/kg, po after 4 hrs; format: ADME, organism-based; conditions: in vivo
[5] = tested on: Rattus norvegicus; test: Immunosuppressive activity in Lewis rat assessed as reduction in blood lymphocytes count at 2 mg/kg, po after 48 hrs relative to control; format: functional; parameters: scale not given: the % may be the effect or the level left; method in brief: as §1
[6] = tested on: Rattus norvegicus; test: Immunosuppressive activity in Lewis rat assessed as reduction in blood lymphocytes count at 2 mg/kg, po after 4 hrs relative to control; format: functional; parameters: scale not given: the % may be the effect or the level left; method in brief: as §1
[7] = Prodrug conversion in Lewis rat blood assessed as parent compound levels at 2 mg/kg, po after 4 hrs; format: ADME, organism-based; conditions: in vivo, read-out: Drug metabolism
[8] = Prodrug conversion in Lewis rat blood assessed as parent compound levels at 2 mg/kg, po after 24 hrs; format: ADME, organism-based; conditions: in vivo, read-out: Drug metabolism
[9] = Half life in Lewis rat at 2 mg/kg, po after 72 hrs; format: ADME, organism-based; conditions: in vivo
[10] = Prodrug conversion in Lewis rat blood assessed as formation phosphate metabolite at 2 mg/kg, po after 48 hrs; format: ADME, organism-based; conditions: in vivo
[11] = target: Sphingosine 1-phosphate receptor 1 (Homo sapiens, UniProt P21453); test: Agonist activity at human S1P1 receptor expressed in CHO cell membranes after 45 mins by [35S]GTPgammaS binding assay; format: functional
Method in brief: (§2)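 Membranes from S1P1/CHO or EDG3-Ga15-bla HEK293T cells (final protein 3 µg/well) incubated with compound (11-point, 3-fold dilution) and [35S]GTP 0.2 nM final in 20 mM HEPES pH 7.5, 10 mM MgCl2, 150 mM NaCl, 1 mM EGTA, 1 mM DTT, 10 µM GDP, 0.1% fatty acid free BSA, 10 µg/ml saponin, 45 min at room temperature. Filter capture, scintillation counting; EC50 taken at 50% of each compound's Ymax.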

[12] = tested on: Rattus norvegicus; test: Immunosuppressive activity in po dosed Lewis rat assessed as reduction in blood lymphocytes after 24 hrs; format: functional; method in brief: as §1
[13] = species: Mus musculus; test: Pulmonary toxicity in mouse assessed as increase in BAL protein levels at ED50; format: organism-based; conditions: in vivo
[14] = species: Mus musculus; test: Pulmonary toxicity in mouse assessed as increase in BAL protein levels at 5 times ED50; format: organism-based; conditions: in vivo
[15] = species: Mus musculus; test: Pulmonary toxicity in mouse assessed as increase in BAL protein levels at 15 times ED50; format: organism-based; conditions: in vivo
[16] = species: Mus musculus; test: Pulmonary toxicity in mouse assessed as increase in BAL protein levels at 60 times ED50; format: organism-based; conditions: in vivo
[17] = species: Mus musculus; test: Pulmonary toxicity in mouse assessed as increase in BAL protein levels up to 10 times ED50; format: organism-based; conditions: in vivo
[18] = species: Mus musculus; test: Pulmonary toxicity in mouse assessed as increase in BAL protein levels at 30 times ED50; format: organism-based; conditions: in vivo
[19] = target: Sphingosine 1-phosphate receptor 3 (Homo sapiens, UniProt Q99500); test: Agonist activity at human EDG3-Ga15-bla expressed in HEK293T cells after 45 mins by [35S]GTPgammaS binding assay; format: functional, cell-based; method in brief: as §2
[20] = tested on: Cardiac muscle cell; test: Toxicity in human inducible pluripotent stem cell derived cardiomyocytes assessed as reduction in beating rate at 10 nM after 20 mins by multi-electrode array electrophysiology study; format: cell-based; parameters: scale not given: the % may be the effect or the level left; conditions: 0.01 µM
Method in brief: (§3)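 hiPSC cardiomyocytes were grown 7 days at 7% CO2 on gelatin, then co-cultured with 10% cardiac fibroblasts for 7 days on laminin-coated 9-well MEA plates until they formed a beating monolayer. After 20-60 min equilibration at 37 °C, compound was added in maintenance medium (DMSO or NaOH vehicle below 0.1% or 30 µM). Field potentials were recorded at 10 kHz from 28 electrodes/well for at least 2 h. Reported as mean change in beating rate versus control, mean ± SD of ≥3 experiments.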

[21] = tested on: Cardiac muscle cell; test: Toxicity in human inducible pluripotent stem cell derived cardiomyocytes assessed as reduction in beating rate at 1 nM after 20 mins by multi-electrode array electrophysiology study; format: cell-based; parameters: scale not given: the % may be the effect or the level left; conditions: 0.001 µM; method in brief: as §3

Sphingosine 1-phosphate receptor 1, sequence (P21453 whole entry): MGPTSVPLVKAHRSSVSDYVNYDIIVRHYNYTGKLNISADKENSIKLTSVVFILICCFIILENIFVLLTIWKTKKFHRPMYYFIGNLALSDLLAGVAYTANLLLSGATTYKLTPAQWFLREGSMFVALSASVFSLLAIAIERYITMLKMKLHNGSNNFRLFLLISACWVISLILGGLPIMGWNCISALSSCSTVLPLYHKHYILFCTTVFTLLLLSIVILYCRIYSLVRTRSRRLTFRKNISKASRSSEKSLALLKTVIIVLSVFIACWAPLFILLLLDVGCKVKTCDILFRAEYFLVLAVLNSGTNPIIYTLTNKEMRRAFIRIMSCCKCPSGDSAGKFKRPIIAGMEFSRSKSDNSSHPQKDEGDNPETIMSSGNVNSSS
Sphingosine 1-phosphate receptor 3, sequence (Q99500 whole entry): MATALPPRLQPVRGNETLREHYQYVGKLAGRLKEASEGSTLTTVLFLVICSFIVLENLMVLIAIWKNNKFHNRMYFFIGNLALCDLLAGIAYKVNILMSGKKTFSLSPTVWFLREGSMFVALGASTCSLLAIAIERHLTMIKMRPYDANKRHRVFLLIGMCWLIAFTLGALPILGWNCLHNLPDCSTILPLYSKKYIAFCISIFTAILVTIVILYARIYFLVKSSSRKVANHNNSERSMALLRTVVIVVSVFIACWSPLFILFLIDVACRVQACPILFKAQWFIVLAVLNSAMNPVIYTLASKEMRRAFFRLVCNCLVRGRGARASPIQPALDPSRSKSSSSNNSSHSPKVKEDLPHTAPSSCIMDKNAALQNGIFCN

SMILES	Activity [1] [%]	Drug metabolism [2] [nM]	concentration [3] [nM]	Drug metabolism [4] [nM]	Activity [5] [%]	Activity [6] [%]	concentration [7] [nM]	concentration [8] [nM]	half-life [9] [h]	Drug metabolism [10] [nM]	Emax [11] [%]	also measured
CCCCCCOc1nc2ccc3cc([C@H]4CC[C@](N)(CO)C4)ccc3c2s1	83	250	41	260	86	73	81	78	41	160	–	–
CCCCCCOc1nc2c(s1)-c1ccc([C@H]3CC[C@](N)(COP(=O)(O)O)C3)cc1CC2	–	–	–	–	–	–	–	–	–	–	100	–
CCCCNc1nc2c(s1)-c1ccc([C@H]3CC[C@](N)(CO)C3)cc1CC2	0	190	–	570	–	37	33	–	–	–	–	–
CCCCOc1nc2c(s1)-c1ccc([C@H]3CC[C@](N)(CO)C3)cc1CC2	68	20	< 5	34	26	74	35	7	5	4	–	ED50 [12]: 1 mg/kg; Activity [13]: Toxic
CCCCCOc1nc2ccc3cc([C@H]4CC[C@](N)(CO)C4)ccc3c2s1	80	–	8.3	–	68	80	31	17	35	–	–	–
CCCCCCOc1nc2c(s1)-c1ccc([C@H]3CC[C@](N)(CO)C3)cc1CC2	82	< 5	17	62	82	66	72	31	25	< 5	–	–
CCCCSc1nc2ccc3cc([C@H]4CC[C@](N)(CO)C4)ccc3c2s1	75	8.1	< 5	10	59	69	15	8	6	< 5	–	–
CCCCCSc1nc2c(s1)-c1ccc([C@H]3CC[C@](N)(CO)C3)cc1CC2	76	10	< 5	43	44	72	87	16	5	< 5	–	–
CCCCSc1nc2c(s1)-c1ccc([C@H]3CC[C@](N)(CO)C3)cc1CC2	48	2.3	< 1	15	16	82	9.1	1.4	< 5	< 1	–	ED50 [12]: 2 mg/kg; Activity [14]: Toxic; Activity [15]: Toxic
CCCCCc1nc2c(s1)-c1ccc([C@H]3CC[C@](N)(CO)C3)cc1CC2	83	56	25	91	56	33	100	55	20	16	–	ED50 [12]: 0.5 mg/kg; Activity [16]: Toxic; Activity [17]: Non-Toxic; Activity [18]: Non-Toxic
CCCCNc1nc2c(s1)-c1ccc([C@H]3CC[C@](N)(COP(=O)(O)O)C3)cc1CC2	–	–	–	–	–	–	–	–	–	–	49	EC50 [11]: 130 nM
CCCCCOc1nc2c(s1)-c1ccc([C@H]3CC[C@](N)(CO)C3)cc1CC2	80	26	12	71	59	67	81	29	21	< 5	–	–
CCCCOCCOc1nc2c(s1)-c1ccc([C@H]3CC[C@](N)(COP(=O)(O)O)C3)cc1CC2	–	–	–	–	–	–	–	–	–	–	110	EC50 [11]: 1 nM; EC50 [19]: 190 nM
CCCCSc1nc2c(s1)-c1ccc([C@H]3CC[C@](N)(COP(=O)(O)O)C3)cc1CC2	–	–	–	–	–	–	–	–	–	–	58	Activity [20]: Toxic; Activity [21]: Toxic
CCCCCCc1nc2c(s1)-c1ccc([C@H]3CC[C@](N)(CO)C3)cc1CC2	82	160	< 10	140	74	59	110	66	35	50	–	–
CCCc1nc2c(s1)-c1ccc([C@H]3CC[C@](N)(COP(=O)(O)O)C3)cc1CC2	–	–	–	–	–	–	–	–	–	–	79	–
Cc1ccc(-c2nc3c(s2)-c2ccc([C@H]4CC[C@](N)(CO)C4)cc2CC3)cc1	2.1	19	–	12	–	9.3	48	37	6	–	–	–
COc1cccc(-c2nc3c(s2)-c2ccc([C@H]4CC[C@](N)(CO)C4)cc2CC3)c1	63	< 5	< 5	39	30	31	97	68	4	< 5	–	–
CCCCCc1nc2c(s1)-c1ccc([C@H]3CC[C@](N)(COP(=O)(O)O)C3)cc1CC2	–	–	–	–	–	–	–	–	–	–	79	Activity [20]: Toxic; EC50 [11]: 21 nM; Activity [21]: Toxic; EC50 [19]: > 3000 nM
CCCc1nc2c(s1)-c1ccc([C@H]3CC[C@](N)(CO)C3)cc1CC2	0	< 10	–	79	–	41	110	< 19	< 2	–	–	–
CCCCCCCc1nc2c(s1)-c1ccc([C@H]3CC[C@](N)(COP(=O)(O)O)C3)cc1CC2	–	–	–	–	–	–	–	–	–	–	98	–
CCCCc1nc2c(s1)-c1ccc([C@H]3CC[C@](N)(CO)C3)cc1CC2	48	8.2	< 5	97	12	66	77	9.4	< 4	< 5	–	–
CCCCN(C)c1nc2c(s1)-c1ccc([C@H]3CC[C@](N)(CO)C3)cc1CC2	27	–	4.1	–	4.4	30	110	18	9	–	–	–
CCCCCCCc1nc2c(s1)-c1ccc([C@H]3CC[C@](N)(CO)C3)cc1CC2	77	300	43	63	80	40	66	110	> 50	150	–	–
CCCCOc1nc2ccc3cc([C@H]4CC[C@](N)(CO)C4)ccc3c2s1	77	< 5	12	5.1	59	65	28	21	14	< 5	–	–
CCCCOc1nc2c(s1)-c1ccc([C@H]3CC[C@](N)(COP(=O)(O)O)C3)cc1CC2	–	–	–	–	–	–	–	–	–	–	58	Activity [20]: 36%; Activity [21]: 16%
